# Source: ChEMBL document CHEMBL3352291, “Synthesis and structure-activity relationship of thiobarbituric acid derivatives as potent inhibitors of urease” (Bioorg Med Chem, 2014)
# Assay: Inhibition of Bacillus pasteurii urease using urea substrate assessed as reduction in ammonia production after 15 mins by indophenol's method
# Design: species or system Sporosarcina pasteurii
# In short: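 One unit of B. pasteurii urease in buffer containing 100 mM urea, incubated with test compound (added as 1 mM solution) at 30 °C for 15 min. Ammonia was measured by the indophenol method: phenol reagent and alkali reagent were added, and the increase in absorbance at 630 nm was read after 50 min on a plate reader.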
row,Compound,IC50
1,Cc1ccc(C=C2C(=O)NC(=S)NC2=O)o1,18.2 µM
2,O=C1NC(=S)NC(=O)C1=Cc1c[nH]c2ccccc12,171 µM
3,COc1cc(C=C2C(=O)NC(=S)NC2=O)cc(OC)c1O,46.5 µM
4,O=C1NC(=S)NC(=O)C1=Cc1ccc(O)c(O)c1O,25.2 µM
5,COc1ccc(C=C2C(=O)NC(=S)NC2=O)cc1O,22.8 µM
6,Nc1ccccc1C=C1C(=O)NC(=S)NC1=O,32.3 µM
7,O=C1NC(=S)NC(=O)C1=Cc1ccc(C=C2C(=O)NC(=S)NC2=O)cc1,6.7 µM
8,O=C1NC(=S)NC(=O)C1=Cc1ccc(O)c(O)c1,1.61 µM
9,COc1ccc(C=C2C(=O)NC(=S)NC2=O)cc1OC,14.3 µM
10,COc1cc(C=C2C(=O)NC(=S)NC2=O)cc(I)c1O,42.5 µM
11,Cc1cccc(C=C2C(=O)NC(=S)NC2=O)n1,16 µM
12,O=C1NC(=S)NC(=O)C1=Cc1cc(Br)c(O)c(Br)c1,10.6 µM
13,CCOc1ccc(C=C2C(=O)NC(=S)NC2=O)cc1,29.4 µM
14,CSc1ccc(C=C2C(=O)NC(=S)NC2=O)cc1,18.1 µM
15,O=C1NC(=S)NC(=O)C1=Cc1cccs1,21.5 µM
16,O=C1NC(=S)NC(=O)C1=Cc1cc(Cl)cc(Cl)c1O,50.3 µM
17,O=C1NC(=S)NC(=O)C1=Cc1c(O)ccc2ccccc12,21.4 µM
18,O=C1NC(=S)NC(=O)C1C=C1c2ccccc2Cc2ccccc21,137 µM
19,NC(N)=S [THIOUREA],21 µM
20,Cc1ccccc1C=C1C(=O)NC(=S)NC1=O,42.1 µM
21,COc1cc(C=C2C(=O)NC(=S)NC2=O)c(OC)cc1Br,43.3 µM
22,COc1cccc(C=C2C(=O)NC(=S)NC2=O)c1O,19.2 µM
23,COc1cc(Br)c(C=C2C(=O)NC(=S)NC2=O)cc1OC,47.3 µM
24,O=C1NC(=S)NC(=O)C1=Cc1ccc(O)cc1O,32.1 µM
25,COc1ccc(O)c(C=C2C(=O)NC(=S)NC2=O)c1,32.7 µM
26,O=C1NC(=S)NC(=O)C1=Cc1c(Cl)c2cc(Br)ccc2oc1=O,62.8 µM
27,O=C1NC(=S)NC(=O)C1=Cc1ccncc1,16 µM
28,CN(C)c1ccc(C=C2C(=O)NC(=S)NC2=O)cc1,58.5 µM
